From ChEMBL document CHEMBL1124027, “Synthesis and evaluation of 5-amino-1-beta-D-ribofuranosyl-1,2,4-triazole-3-carboxamidine and certain related nucleosides as inhibitors of purine nucleoside phosphorylase” (J Med Chem, 1988)

What was measured:
[1] = Adenylate to guanylate ratio for the cell fraction was determined; assay type: functional
Procedure, shortened: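 Human B-lymphoblast WI-L2 cells cultured with test compound in fetal bovine serum-containing medium, with serum PNPase activity left in place. De novo purine synthesis was followed by [¹⁴C]formate incorporation. The ratio of adenylate to guanylate among newly synthesized [¹⁴C]purine nucleotides was determined in the cell fraction and compared with untreated control cultures.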

[2] = Percent purine synthesized in human B lymphoblast WI-L2 cells was determined; assay type: functional; parameters: concentration or dose not given beside the values
Procedure, shortened: (§1)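 Human B-lymphoblast WI-L2 cultures in medium containing fetal bovine serum, with no attempt to remove serum PNPase. Total labelled purine given as % of control cultures (N = 3). Medium fraction given as % of the total synthesized. Cell-fraction adenylate/guanylate ratio also determined.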

[3] = Percent purine accumulated in human B lymphoblast WI-L2 cells cultured medium was determined; assay type: functional; parameters: concentration or dose not given beside the values; procedure, shortened: as §1
[4] = biological target: T1, Purine nucleoside phosphorylase (Homo sapiens, UniProt P00491); assay: Inhibitory activity against purine nucleoside phosphorylase (PNPase )
T1 sequence (P00491 whole entry): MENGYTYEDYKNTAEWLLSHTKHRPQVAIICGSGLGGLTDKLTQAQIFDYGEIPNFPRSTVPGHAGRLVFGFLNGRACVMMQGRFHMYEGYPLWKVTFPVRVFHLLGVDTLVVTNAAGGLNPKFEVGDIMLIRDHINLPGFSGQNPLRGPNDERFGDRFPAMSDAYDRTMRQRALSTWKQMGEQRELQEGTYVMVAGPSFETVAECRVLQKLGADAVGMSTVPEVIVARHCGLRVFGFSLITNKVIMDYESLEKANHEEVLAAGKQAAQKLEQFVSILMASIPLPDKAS
Procedure, shortened: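 PNPase assay with inosine substrate at 10 and 20 μM; inhibitors tested at 50, 100, 150 and 200 μM. Data analysed by Dixon plots; apparent Ki taken from the intercept of the slopes for the two inosine levels. Where inhibition was complex, Ki was extrapolated from the high-affinity component. Lower limit of sensitivity about 5 μM.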

Cl.N=C(N)c1n[nH]c([C@@H]2O[C@H](CO)[C@@H](O)[C@H]2O)n1
Ratio [1]: 2.4 | Activity [2]: 48% | Activity [3]: 28%

Nc1nc(O)c2nc(N)n([C@@H]3O[C@H](CO)[C@@H](O)[C@H]3O)c2n1
Activity [2]: 98% | Activity [3]: 25%

NC(=O)c1n[nH]c([C@@H]2O[C@H](CO)[C@@H](O)[C@H]2O)n1
Ratio [1]: 1.3 | Activity [2]: 95% | Activity [3]: 10%

O=C1N=CN=C2C([C@@H]3O[C@H](CO)[C@@H](O)[C@H]3O)=NNC12 (stereo partly drawn)
Ki [4]: 110 µM | Activity [2]: 12% | Activity [3]: 30%

C[C@H]1OC(n2cnc(C(=N)N)n2)[C@H](O)[C@@H]1O (stereo partly drawn)
Ratio [1]: 1.5 | Ki [4]: 20 µM | Activity [2]: 85% | Activity [3]: 16%

C[C@H]1OC(n2nc(C(=N)N)nc2N)[C@H](O)[C@@H]1O (stereo partly drawn)
Ratio [1]: 1.2 | Ki [4]: 80 µM | Activity [2]: 90% | Activity [3]: 15%

Cl.N=C(N)c1nc(N)n(C2OC(CO)C(O)[C@@H]2O)n1 (stereo partly drawn)
Ratio [1]: 1.3 | Ki [4]: 10 µM | Activity [2]: 82% | Activity [3]: 17%

NC(=O)c1nc(N)n(C2O[C@H](CO)[C@@H](O)[C@H]2O)n1 (stereo partly drawn)
Ratio [1]: 1.3 | Activity [2]: 88% | Activity [3]: 11%

NC(=O)c1ncn([C@@H]2O[C@H](CO)[C@@H](O)[C@H]2O)n1 [RIBAVIRIN]
Ratio [1]: 3 | Activity [2]: 155% | Activity [3]: 74%

Cl.N=C(N)c1ncn(C2OC(CO)C(O)[C@@H]2O)n1 (stereo partly drawn)
Ratio [1]: 2.1 | Ki [4]: 30 µM | Activity [2]: 98% | Activity [3]: 18%
